From PubChem
NR2E3 ag-1: NR2E3 agonists in two-hybrid cells, primary screen, cell-based, luminescence, CHO-S, Gal4-NCOR/VP16-NR2E3 | luciferase | inhibition of corepressor binding, % at 3.98 µM | AID 602229, 2012 | actives 0.35% (n = 360,000);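 active = inhibition above the mean of all tested compounds plus 3 SD, cut at about 70% in these data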;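 note: 0% = DMSO with NR2E3 transfected cells and 100% = cells lacking NR2E3 construct; higher means lower luciferase signal from less NR2E3 corepressor binding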
Target sequence (Q9Y5X4 whole entry, looked up, the tested form may be a part): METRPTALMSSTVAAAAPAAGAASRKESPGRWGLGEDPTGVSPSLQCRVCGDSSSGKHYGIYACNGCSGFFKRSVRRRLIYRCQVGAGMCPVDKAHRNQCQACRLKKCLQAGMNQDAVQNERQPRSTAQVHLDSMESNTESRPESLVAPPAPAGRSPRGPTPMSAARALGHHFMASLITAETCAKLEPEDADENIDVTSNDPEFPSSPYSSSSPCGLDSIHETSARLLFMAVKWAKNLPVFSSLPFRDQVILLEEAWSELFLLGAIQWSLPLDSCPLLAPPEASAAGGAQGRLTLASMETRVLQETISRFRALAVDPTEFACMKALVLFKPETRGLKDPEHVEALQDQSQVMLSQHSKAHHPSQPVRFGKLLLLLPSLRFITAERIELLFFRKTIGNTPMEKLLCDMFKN
NR2E3 ag-2: inhibitors of NR2E3-RetCOR corepressor binding, primary screen, NR2E3 agonist project, biochemical, TR-FRET, GST-NR2E3, biotin-RetCOR; Photoreceptor-specific nuclear receptor (Homo sapiens), Q9Y5X4; 1536-well; inhibition of corepressor binding, % at 4.78 µM; actives 0.12% (n = 320,000); AID 2300, 2010;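 active = percent inhibition above the cutoff of mean plus 3 SD of all tested compounds, set per screening campaign, cut at about 20% in these data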;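 note: 0% = DMSO wells and 100% = biotin wells as full block of FRET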
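Assay system: NR2E3–RetCOR corepressor complex. Quantity: 1.35 nM GST-NR2E3. Buffer or medium: pH 7.5 Tris-based buffer. Reagent: biotinylated RetCOR corepressor at 7 nM final. Schedule: 5 h at 4 °C. Detection: TR-FRET, emission read at 617 and 671 nm. Replicates: one well per compound, singlicate testing.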
JMJD2C inh: inhibitors of GASC-1 histone demethylase, primary screen, biochemical, fluorescence, DELFIA europium. actives 0.069% (n = 330,000). AID 2099, 2009. inhibition, % at 2.35 µM. GST-JMJD2C(1-420) H3K9me3 demethylation. Lysine-specific demethylase 4C (Homo sapiens), Q9H3R0;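 active = more than half of a compound's replicate wells show inhibition beyond 50%, single wells judged on their own value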;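 note: signal counts dimethyl H3K9 product captured on neutravidin plate; 0% = median of DMSO wells and 100% = 0.3 times that DMSO median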
SMARCA2 act: SMARCA2 (BRM) function activators, primary screen, cell-based, luminescence, high throughput; MG213 cells, MMTV-luciferase reporter, dexamethasone, overnight; activation, % at 9.1 µM; actives 1% (n = 370,000); in the data active = activation above about 7.8%;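 note: 0% = vehicle wells and 100% = reference activator wells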
DAX1 inh-1: DAX1 (NR0B1) inhibitors, primary screen, cell-based, HEK293, Gal4-DAX1, luciferase luminescence. inhibition, % at 6.75 µM. Nuclear receptor subfamily 0 group B member 1 (Homo sapiens), P51843. HEK293 Gal4-DAX1 luciferase reporter. actives 0.99% (n = 340,000). AID 504766, 2011;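 active = inhibition above the mean over all tested compounds plus 3 SD, cut at about 4.2% in these data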;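 note: 0% = DAX1-transfected cells with DMSO and 100% = empty-vector control cells with DMSO; inhibition shows as a rise in luminescence from relieved DAX1 repression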
Target sequence (P51843 207-470 limits assumed): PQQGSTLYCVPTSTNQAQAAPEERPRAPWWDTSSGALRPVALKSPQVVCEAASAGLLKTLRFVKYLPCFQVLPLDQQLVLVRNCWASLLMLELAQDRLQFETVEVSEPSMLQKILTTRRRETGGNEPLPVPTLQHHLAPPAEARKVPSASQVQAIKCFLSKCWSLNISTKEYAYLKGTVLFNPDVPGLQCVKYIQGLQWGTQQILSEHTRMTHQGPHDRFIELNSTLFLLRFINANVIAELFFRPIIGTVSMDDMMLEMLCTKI
DAX1 inh-2: DAX1 (NR0B1) inhibitors on StAR promoter, primary screen, cell-based, luminescence, SF-1 (NR5A1), full-length DAX-1; HEK293T StAR-luciferase reporter, SF-1/DAX-1 repression relief; inhibition, % at 6.8 µM; actives 1.1% (n = 370,000); AID 652010, 2013;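 active = inhibition above the mean over all tested compounds plus 3 SD, cut at about 3.6% in these data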;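 note: 0% = DAX-1 cells with DMSO and 100% = cells lacking DAX-1 with DMSO; higher inhibition means more luminescence from relief of DAX-1 repression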
SMARCA2 act conf: SMARCA2 (BRM) function activators, confirmation, cell-based, luminescence, triplicate; shares compounds with SMARCA2 act; MG213 cells, MMTV-luciferase with dexamethasone, overnight; MG213 cells expressing E1A, Rb sequestered; DMSO wells 0%, reference activator 100%; activation, % at 9.1 µM; actives 30% (n = 3,500); AID 652260, 2013;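 active = activation above its plate's cutoff, the mean activation of tested wells plus 3 SD, cut at about 7.9% in these data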
GAL4-VP16 Luc: GAL4-VP16 luciferase reporter activation, counter-screen for SMARCA2 (BRM) activator project, cell-based, pG5luc, luminescence, high throughput; actives 41% (n = 3,500); shares compounds with SMARCA2 act; activation, % at 9.1 µM; HEK293 GAL4-VP16 pG5luc reporter; scaled: DMSO wells 0%, SAHA wells 100%;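 active = activation above the solvent-only control well mean plus 3 SD, averaged across control plates, cut at about 5.2% in these data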
Numbers without * were called inactive; nt = no result given. Sampled rows, rich in hits. Any-hit rate of the full collection: about 3.2%.

SMILES	NR2E3 ag-1	NR2E3 ag-2	JMJD2C inh	SMARCA2 act	DAX1 inh-1	DAX1 inh-2	SMARCA2 act conf	GAL4-VP16 Luc
CCC(=O)C1CCCN(C(=O)CCc2nnc(C3(c4ccc(Cl)cc4)CCC3)o2)C1 (stereo not drawn)	-76.3	-3.5	3.7	8.8*	0.3	0.8	4.2	5.2*
O=c1c2ccccc2nc2c3ccccc3c(NCc3ccco3)nn12	-3.0	-1.1	35.0	12.6*	-0.5	-0.2	10.1*	0.6
COc1cc(/C=C/c2ccc3c(Br)cc(Br)c(O)c3n2)ccc1O	6.7	-2.8	3.1	8.7*	0.0	-0.9	-15.8	7.9*
COc1cccc(/C=C/c2ccc3cccc(O)c3n2)c1	-154.2	-1.7	-13.2	14.1*	0.8	0.0	-3.3	23.1*
COC(=O)C1=C(C)N(Cc2ccccc2C(F)(F)F)C(=NCc2cccc(C(F)(F)F)c2)NC1c1ccc(C(F)(F)F)cc1 (stereo not drawn)	nt	nt	nt	10.2*	nt	-0.5	-6.6	-0.3
Cc1cc(OCc2cc(C(=O)NC3CCC3)no2)cc(C)c1Cl	9.6	-2.3	-38.4	nt	1.4	nt	nt	nt
O=C(NNC(=O)c1ccccc1Br)c1ccc(Cl)cc1	-15.5	-1.1	-0.5	0.1	0.6	0.4	nt	nt
O=C(CSc1nnc(-c2cccnc2)o1)Nc1nccs1	-46.1	2.3	-1.7	9.1*	-0.4	2.3	4.6	2.2
Cc1ccc(CNC(=O)CCS(=O)(=O)c2ccc(C)cc2)cc1	-1.6	-0.9	-2.6	10.2*	-1.1	0.5	-0.8	0.1
CCOC(=O)N1CCN(C(=O)CS(=O)(=O)c2cn(Cc3ccc(F)cc3)c3ccccc23)CC1	9.1	-0.6	1.1	8.0*	-0.3	-0.8	-1.5	2.5
O=C(CN1C(=O)c2ccccc2S1(=O)=O)c1cccc(Br)c1	-10.8	-0.4	21.7	1.8	-0.3	-0.1	nt	nt
O=C(NNC1=C(C(=O)C(F)(F)F)CCC1)c1ccc(Cl)cc1	-34.1	4.7	2.4	14.1*	0.7	2.7	-4.8	-0.2
CC(C)Oc1cccc(-c2n[nH]c(=S)n2N=Cc2ccc(OCc3ccccc3)cc2)c1	nt	nt	nt	-0.7	nt	0.6	nt	nt
Cc1cc(N2CCCC2)nc2ccc(NC(=S)NCCCN3CCC(C)CC3)cc12	-36.2	1.1	0.9	11.7*	-0.7	0.7	18.7*	1.4
COc1ccc(OCc2cc(C(=O)N3C[C@@H](C)O[C@@H](C)C3)no2)c(Cl)c1	-98.9	3.0	5.9	8.3*	1.2	-0.1	3.4	3.6
CC(=O)N1CCCN(C(=O)Cn2cnc3ccccc3c2=O)CC1	nt	nt	nt	-2.6	nt	-0.9	nt	nt
COC1=C(c2ccccc2)C(=O)c2ccccc2C1=O	-23.6	-4.3	-14.2	0.7	0.5	-1.1	nt	nt
Cc1ccc[n+](C2C(c3ccc([N+](=O)[O-])cc3)C(C#N)=C([S-])NC2(O)C2CC2)c1 (stereo not drawn)	14.6	2.8	6.2	2.4	0.1	-0.9	nt	nt
Nc1cc(S(=O)(=O)N2CCCCC2)ccc1N1CCOCC1	11.5	-0.1	0.5	-4.2	-0.2	-0.3	nt	nt
Cc1ccccc1C(=O)OCCN1CCOCC1	-19.6	0.1	2.4	8.3*	2.7	0.7	0.6	0.6
O=C(O)c1cccc(NC2=Nc3cccc4cccc2c34)c1	-56.5	-2.8	1.6	9.9*	-4.2	0.5	10.4*	9.4*
COc1ccc(C(=O)NOCc2ccccc2)cc1	-137.6	1.9	7.3	1.9	-1.7	1.3	nt	nt
Cc1ccc2nc(-c3ccc(SCC(=O)N4CCc5ccccc54)nc3)[nH]c2c1	-179.2	-0.6	-5.4	9.1*	0.9	1.0	12.1*	12.9*
COc1ccc(NC(=O)Nc2nccs2)cc1	-85.8	-6.3	2.6	4.0	2.5	0.4	nt	nt
CCOc1ccc(NC(=O)c2ccc(NC(=O)COC(=O)Cc3ccc(OC)cc3)cc2)cc1	-23.2	0.5	5.0	-0.3	0.5	0.9	nt	nt
SMILES	NR2E3 ag-1	NR2E3 ag-2	JMJD2C inh	SMARCA2 act	DAX1 inh-1	DAX1 inh-2	SMARCA2 act conf	GAL4-VP16 Luc
Cn1cccc1C(=O)NNC(=O)c1ccccc1Br	-19.4	4.3	0.1	3.2	2.3	3.4	nt	nt
CC(=Nc1cccc(O)c1)c1sc2ccccc2c1O	-91.5	-2.0	6.6	13.6*	2.9	2.1	8.1*	12.9*
COC(=O)[C@]12C[C@H](CC(=O)NCc3ccccc3)C(=O)N(Cc3ccc(Cl)cc3Cl)C1=C[C@H](C(C)(C)C)O[C@@H]2C	nt	nt	nt	-5.0	nt	-0.7	nt	nt
COc1cccc(NC(=O)c2ncc(Cl)c(Cl)c2Cl)c1	-4.1	-2.3	0.5	8.7*	0.3	0.3	5.9	2.0
CC1(C(=O)NS(=O)(=O)c2ccccc2Cl)CCN1C(=O)C1CCCCC1 (stereo not drawn)	-57.2	nt	nt	-2.7	nt	0.9	nt	nt
CCOC(=O)COc1ccccc1C1Nc2ccccc2C(=O)N1c1cccc(Cl)c1 (stereo not drawn)	-98.9	-0.6	3.4	8.2*	0.6	2.6	7.1	6.0*
Cc1nc(-c2ccc(NC(=O)C3CC3)cc2)cs1	-77.1	9.0	-2.0	8.2*	-0.2	1.6	9.7*	8.9*
O=c1cc(-c2ccc3c(c2)OCO3)oc2ccccc12	-73.6	2.5	12.0	17.5*	2.0	2.0	6.4	7.3*
Cc1ccc(NC2=Nc3ccccc3N3C2=Nc2c(c(C)nn2-c2ccccc2)C3c2ccc(O)c(O)c2)cc1 (stereo not drawn)	-20.0	nt	nt	-1.8	-0.5	0.2	nt	nt
CN1CCc2c(sc3c2C(=O)NC(c2cccs2)N3)C1 (stereo not drawn)	-40.0	-0.7	5.5	11.1*	1.3	-0.5	4.4	1.9
COCC#Cc1ccc(CC[C@H]2O[C@H]3CC[C@@H](CO)O[C@H]3C[C@H]2n2cc(C(C)(C)O)nn2)cc1	nt	nt	nt	-1.0	nt	0.3	nt	nt
O=C(O)CSc1nnc(NC(=O)c2ccc3c(c2)OCO3)s1	1.4	-2.3	25.6	-1.2	-1.7	0.1	nt	nt
C[C@H]1CN(c2ccc(N3CCNC[C@@H]3C)cc2C#N)CCN1Cc1ccccc1	nt	nt	nt	10.7*	nt	-1.3	-2.0	-0.1
c1nc2nc3c(c(N4CCCC4)n2n1)CCCC3	nt	nt	nt	-5.9	nt	0.2	nt	nt
COC(=O)/C(=C1/Oc2cc(C)oc(=O)c2S1)C(F)(F)F	45.1	6.9	-9.0	9.1*	1.0	-0.4	-15.7	2.7
O=C(CNS(=O)(=O)c1cc2ccccc2s1)N1CCN(c2ccccn2)CC1	nt	nt	nt	-2.5	nt	-0.9	nt	nt
OCC(Cc1ccccc1)Nc1c2ccccc2nc2ccccc12 (stereo not drawn)	-0.4	-3.7	-3.6	9.8*	-1.2	0.0	5.4	2.4
